Test system: MOLM-13
Assay: Antiproliferative activity against human MOLM13 cells harboring FLT3 ITD mutant assessed as incorporation of [3H]thymidine into DNA after 72 hrs by beta-plate counting analysis
Format: functional, cell-based
Conditions: not given

IC50 [nM] | Compound
13 | C[C@H]1CC[C@H](n2c3cnccc3c3cnc(Nc4ccc(N5CCNCC5)nn4)nc32)CC1
62 | N#Cc1nccc2c3cnc(Nc4ccc(N5CCNCC5)cn4)nc3n(C3CCCC3)c12
21 | C[C@H]1CC[C@H](n2c3cnccc3c3cnc(Nc4ccc(N5CCC6(CCC(=O)N6)CC5)cn4)nc32)CC1
5 | CNC(=O)c1cc(Oc2ccc(NC(=O)Nc3ccc(Cl)c(C(F)(F)F)c3)cc2)ccn1 [SORAFENIB]
8 | C[C@H]1CC[C@H](n2c3cnccc3c3cnc(Nc4ccc(N5CCC(N)CC5)cn4)nc32)CC1
32 | C[C@H]1CC[C@H](n2c3cnccc3c3cnc(Nc4ccc(N5CCC6(CC5)CCS(=O)(=O)C6)nn4)nc32)CC1

Test system: MOLM-13
Assay: Induction of apoptosis in human MOLM13 cells harboring FLT3 ITD mutant at 1 uM after 48 hrs by Annexin V/Sytox Green staining based flow cytometry
Format: functional
Conditions: not given
Summary of the method: (§1)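 MOLM13, sorafenib-resistant MOLM13 and U937 cells were each exposed to compound at 1 μM for 48 h. Cells were then stained with Annexin V/Sytox Green and analysed by flow cytometry. Readout is apoptotic cells as a percentage of all cells analysed.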

Compound | Activity [%]
CNC(=O)c1cc(Oc2ccc(NC(=O)Nc3ccc(Cl)c(C(F)(F)F)c3)cc2)ccn1 [SORAFENIB] | 84.6

Molecular target: Cyclin-dependent kinase 1/cyclin B1 (Homo sapiens, UniProt P06493)
Sequence (P06493 whole entry): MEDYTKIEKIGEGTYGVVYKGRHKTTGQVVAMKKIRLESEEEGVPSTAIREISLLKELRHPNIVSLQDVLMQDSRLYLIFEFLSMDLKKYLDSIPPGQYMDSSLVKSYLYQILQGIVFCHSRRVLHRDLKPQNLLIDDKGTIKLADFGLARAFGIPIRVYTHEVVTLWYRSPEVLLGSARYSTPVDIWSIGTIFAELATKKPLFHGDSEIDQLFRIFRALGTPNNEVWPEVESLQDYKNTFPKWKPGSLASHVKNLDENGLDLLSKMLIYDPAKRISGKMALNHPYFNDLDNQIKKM
Sequence (P14635 whole entry, further chain): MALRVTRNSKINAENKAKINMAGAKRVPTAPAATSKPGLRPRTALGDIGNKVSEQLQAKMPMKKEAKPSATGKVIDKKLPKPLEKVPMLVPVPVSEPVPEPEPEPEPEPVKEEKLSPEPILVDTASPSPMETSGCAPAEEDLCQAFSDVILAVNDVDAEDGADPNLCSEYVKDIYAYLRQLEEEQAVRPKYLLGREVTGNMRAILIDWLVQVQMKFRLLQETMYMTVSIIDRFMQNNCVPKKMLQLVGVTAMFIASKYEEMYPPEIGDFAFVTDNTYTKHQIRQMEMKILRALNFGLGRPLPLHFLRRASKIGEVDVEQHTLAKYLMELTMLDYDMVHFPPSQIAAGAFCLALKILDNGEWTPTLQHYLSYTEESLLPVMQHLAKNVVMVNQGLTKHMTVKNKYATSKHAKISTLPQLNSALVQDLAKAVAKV
Assay: Inhibition of CDK1/cyclin B (unknown origin) using histone H1 as substrate after 60 mins by scintillation counting analysis in presence of [r-33P]ATP
Format: protein-complex assay
Conditions: not given

IC50 [nM] | Compound
1530 | C[C@H]1CC[C@H](n2c3cnccc3c3cnc(Nc4ccc(N5CCNCC5)nn4)nc32)CC1
30000 | N#Cc1nccc2c3cnc(Nc4ccc(N5CCNCC5)cn4)nc3n(C3CCCC3)c12
1770 | C[C@H]1CC[C@H](n2c3cnccc3c3cnc(Nc4ccc(N5CCC6(CCC(=O)N6)CC5)cn4)nc32)CC1
410 | C[C@H]1CC[C@H](n2c3cnccc3c3cnc(Nc4ccc(N5CCC(N)CC5)cn4)nc32)CC1
1630 | C[C@H]1CC[C@H](n2c3cnccc3c3cnc(Nc4ccc(N5CCC6(CC5)CCS(=O)(=O)C6)nn4)nc32)CC1

Test system: not listed separately
Assay: Oral bioavailability in rat
Format: ADME, organism-based
Conditions: in vivo
Summary of the method: (§2)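 Intravenous and oral (gavage, solution) PK in rat, dog and cynomolgus monkey. The rat vehicle for both routes was water/acetate/tween at pH 4, 96/3/1 (v/v/v). Dog and monkey iv doses used 40% PG aqueous solution at pH 2, and their oral doses used 20% captisol aqueous solution.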

bioavailability [%] | Compound
11 | C[C@H]1CC[C@H](n2c3cnccc3c3cnc(Nc4ccc(N5CCNCC5)nn4)nc32)CC1
48 | C[C@H]1CC[C@H](n2c3cnccc3c3cnc(Nc4ccc(N5CCC6(CCC(=O)N6)CC5)cn4)nc32)CC1
38 | C[C@H]1CC[C@H](n2c3cnccc3c3cnc(Nc4ccc(N5CCC6(CC5)CCS(=O)(=O)C6)nn4)nc32)CC1

Test system: not listed separately
Assay: Clearance in iv dosed rat
Format: ADME, organism-based
Conditions: in vivo
Summary of the method: as §2

clearance [mL/min/kg] | Compound
5.83 | C[C@H]1CC[C@H](n2c3cnccc3c3cnc(Nc4ccc(N5CCNCC5)nn4)nc32)CC1
21.7 | C[C@H]1CC[C@H](n2c3cnccc3c3cnc(Nc4ccc(N5CCC6(CCC(=O)N6)CC5)cn4)nc32)CC1
9 | C[C@H]1CC[C@H](n2c3cnccc3c3cnc(Nc4ccc(N5CCC6(CC5)CCS(=O)(=O)C6)nn4)nc32)CC1

Molecular target: Cyclin-dependent kinase 4/cyclin D1 (Homo sapiens, UniProt P11802)
Sequence (P11802 whole entry): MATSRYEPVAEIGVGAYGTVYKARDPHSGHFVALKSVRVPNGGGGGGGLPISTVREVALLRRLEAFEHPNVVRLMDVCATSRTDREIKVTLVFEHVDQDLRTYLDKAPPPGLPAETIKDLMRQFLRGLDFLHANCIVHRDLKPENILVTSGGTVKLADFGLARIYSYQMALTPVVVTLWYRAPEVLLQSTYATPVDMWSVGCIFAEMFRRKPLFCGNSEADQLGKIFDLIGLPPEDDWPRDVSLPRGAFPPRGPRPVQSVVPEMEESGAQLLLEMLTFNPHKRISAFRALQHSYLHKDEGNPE
Sequence (P24385 whole entry, further chain): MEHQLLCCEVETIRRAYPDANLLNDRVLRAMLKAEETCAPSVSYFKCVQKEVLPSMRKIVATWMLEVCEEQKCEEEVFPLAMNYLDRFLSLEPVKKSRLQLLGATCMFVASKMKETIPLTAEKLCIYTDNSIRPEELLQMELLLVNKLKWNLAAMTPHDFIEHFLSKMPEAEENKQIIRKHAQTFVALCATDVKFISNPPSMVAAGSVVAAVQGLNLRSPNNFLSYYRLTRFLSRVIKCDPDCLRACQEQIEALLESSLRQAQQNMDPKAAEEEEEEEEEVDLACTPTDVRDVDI
Assay: Inhibition of CDK4/cyclin D1 (unknown origin) using Rb as substrate after 60 mins by scintillation counting analysis in presence of [r-33P]ATP
Format: protein-complex assay
Conditions: not given

IC50 [nM] | Compound
2 | C[C@H]1CC[C@H](n2c3cnccc3c3cnc(Nc4ccc(N5CCNCC5)nn4)nc32)CC1
27 | N#Cc1nccc2c3cnc(Nc4ccc(N5CCNCC5)cn4)nc3n(C3CCCC3)c12
3 | C[C@H]1CC[C@H](n2c3cnccc3c3cnc(Nc4ccc(N5CCC6(CCC(=O)N6)CC5)cn4)nc32)CC1
2 | C[C@H]1CC[C@H](n2c3cnccc3c3cnc(Nc4ccc(N5CCC(N)CC5)cn4)nc32)CC1
4 | C[C@H]1CC[C@H](n2c3cnccc3c3cnc(Nc4ccc(N5CCC6(CC5)CCS(=O)(=O)C6)nn4)nc32)CC1

Test system: not listed separately
Assay: Drug uptake in CrTac:NCR-Foxn1nu (NCR) nude mouse at 150 mg/kg, po after 3 hrs
Format: ADME, organism-based
Parameters: dose 150 mg/kg, route oral
Conditions: in vivo, read-out: Drug uptake
Summary of the method: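 Total plasma drug concentration in mouse PK studies, taken 3 h after a 150 mg/kg oral dose.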

concentration at 3 h [µM] | Compound
14.7 | C[C@H]1CC[C@H](n2c3cnccc3c3cnc(Nc4ccc(N5CCC6(CCC(=O)N6)CC5)cn4)nc32)CC1
11.6 | C[C@H]1CC[C@H](n2c3cnccc3c3cnc(Nc4ccc(N5CCC6(CC5)CCS(=O)(=O)C6)nn4)nc32)CC1

Test system: MOLM-13
Assay: Induction of apoptosis in sorafenib-resistant human MOLM13 cells harboring FLT3 ITD+D835Y mutant at 1 uM after 48 hrs by Annexin V/Sytox Green staining based flow cytometry
Format: functional
Conditions: not given
Summary of the method: as §1

Compound | Activity [%]
CNC(=O)c1cc(Oc2ccc(NC(=O)Nc3ccc(Cl)c(C(F)(F)F)c3)cc2)ccn1 [SORAFENIB] | 5.16

Test system: not listed separately
Assay: Antiproliferative activity against Rb-negative human MDA-MB-436 cells assessed as incorporation of [3H]thymidine into DNA after 72 hrs by beta-plate counting analysis
Format: functional
Conditions: not given

Compound | IC50 [nM]
C[C@H]1CC[C@H](n2c3cnccc3c3cnc(Nc4ccc(N5CCNCC5)nn4)nc32)CC1 | 1010
N#Cc1nccc2c3cnc(Nc4ccc(N5CCNCC5)cn4)nc3n(C3CCCC3)c12 | 1380
C[C@H]1CC[C@H](n2c3cnccc3c3cnc(Nc4ccc(N5CCC6(CCC(=O)N6)CC5)cn4)nc32)CC1 | 7230
C[C@H]1CC[C@H](n2c3cnccc3c3cnc(Nc4ccc(N5CCC(N)CC5)cn4)nc32)CC1 | 1200
C[C@H]1CC[C@H](n2c3cnccc3c3cnc(Nc4ccc(N5CCC6(CC5)CCS(=O)(=O)C6)nn4)nc32)CC1 | 10000

Test system: MOLM-13
Assay: cells
Conditions: Homo sapiens

IC50 [nM] | Compound
> 3000 | CNC(=O)c1cc(Oc2ccc(NC(=O)Nc3ccc(Cl)c(C(F)(F)F)c3)cc2)ccn1 [SORAFENIB]

Test system: COLO 205
Assay: Antiproliferative activity against Rb-positive human COLO205 cells assessed as incorporation of [14C]thymidine into DNA after 72 hrs by beta-plate counting analysis
Conditions: not given

IC50 [nM] | Compound
22 | C[C@H]1CC[C@H](n2c3cnccc3c3cnc(Nc4ccc(N5CCNCC5)nn4)nc32)CC1
350 | N#Cc1nccc2c3cnc(Nc4ccc(N5CCNCC5)cn4)nc3n(C3CCCC3)c12
31 | C[C@H]1CC[C@H](n2c3cnccc3c3cnc(Nc4ccc(N5CCC6(CCC(=O)N6)CC5)cn4)nc32)CC1
> 3000 | CNC(=O)c1cc(Oc2ccc(NC(=O)Nc3ccc(Cl)c(C(F)(F)F)c3)cc2)ccn1 [SORAFENIB]
5 | C[C@H]1CC[C@H](n2c3cnccc3c3cnc(Nc4ccc(N5CCC(N)CC5)cn4)nc32)CC1
38 | C[C@H]1CC[C@H](n2c3cnccc3c3cnc(Nc4ccc(N5CCC6(CC5)CCS(=O)(=O)C6)nn4)nc32)CC1

Test system: U-937
Assay: Antiproliferative activity against human U937 cells assessed as incorporation of [3H]thymidine into DNA after 72 hrs by beta-plate counting analysis
Conditions: not given

IC50 [nM] | Compound
> 3000 | CNC(=O)c1cc(Oc2ccc(NC(=O)Nc3ccc(Cl)c(C(F)(F)F)c3)cc2)ccn1 [SORAFENIB]

Test system: U-937
Assay: Induction of apoptosis in human U937 cells harboring wild type FLT3 at 1 uM after 48 hrs by Annexin V/Sytox Green staining based flow cytometry
Format: functional
Conditions: not given
Summary of the method: as §1

Compound | Activity [%]
CNC(=O)c1cc(Oc2ccc(NC(=O)Nc3ccc(Cl)c(C(F)(F)F)c3)cc2)ccn1 [SORAFENIB] | 8.76

Molecular target: T1, Receptor-type tyrosine-protein kinase FLT3 (Homo sapiens, UniProt P36888)
T1 sequence (P36888 whole entry): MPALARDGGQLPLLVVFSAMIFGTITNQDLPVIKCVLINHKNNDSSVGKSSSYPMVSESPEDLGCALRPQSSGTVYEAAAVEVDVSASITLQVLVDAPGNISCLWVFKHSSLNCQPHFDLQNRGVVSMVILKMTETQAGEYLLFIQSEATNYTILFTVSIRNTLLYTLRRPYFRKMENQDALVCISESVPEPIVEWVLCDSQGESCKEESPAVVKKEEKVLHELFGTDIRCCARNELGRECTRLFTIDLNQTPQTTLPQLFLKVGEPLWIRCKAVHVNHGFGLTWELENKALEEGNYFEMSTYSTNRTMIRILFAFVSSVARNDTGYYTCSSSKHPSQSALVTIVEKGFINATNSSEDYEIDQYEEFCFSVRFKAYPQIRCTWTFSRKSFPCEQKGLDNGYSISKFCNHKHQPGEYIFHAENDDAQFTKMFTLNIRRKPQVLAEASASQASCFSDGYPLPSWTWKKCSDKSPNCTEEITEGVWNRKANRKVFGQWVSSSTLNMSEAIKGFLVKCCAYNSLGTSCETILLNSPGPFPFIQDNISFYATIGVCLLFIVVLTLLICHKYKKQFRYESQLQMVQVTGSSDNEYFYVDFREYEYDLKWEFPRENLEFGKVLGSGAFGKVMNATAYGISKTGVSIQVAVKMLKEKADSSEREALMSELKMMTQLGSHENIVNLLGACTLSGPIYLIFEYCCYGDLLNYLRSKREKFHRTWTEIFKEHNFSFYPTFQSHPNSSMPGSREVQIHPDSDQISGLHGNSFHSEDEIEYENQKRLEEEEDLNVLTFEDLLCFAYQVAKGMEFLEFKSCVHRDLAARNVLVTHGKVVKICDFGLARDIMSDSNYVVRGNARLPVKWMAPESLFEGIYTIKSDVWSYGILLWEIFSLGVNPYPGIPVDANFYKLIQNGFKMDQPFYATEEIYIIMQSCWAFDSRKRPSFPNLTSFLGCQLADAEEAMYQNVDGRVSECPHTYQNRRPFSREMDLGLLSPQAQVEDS
Assay: Inhibition of GST-fused human FLT3 cytoplasmic domain (amino acids 564 to 993) using Ulight-JAK1 as substrate after 1 hr by TR-FRET assay
Conditions: not given

IC50 [nM] | Compound
6 | C[C@H]1CC[C@H](n2c3cnccc3c3cnc(Nc4ccc(N5CCNCC5)nn4)nc32)CC1
46 | N#Cc1nccc2c3cnc(Nc4ccc(N5CCNCC5)cn4)nc3n(C3CCCC3)c12
3 | C[C@H]1CC[C@H](n2c3cnccc3c3cnc(Nc4ccc(N5CCC6(CCC(=O)N6)CC5)cn4)nc32)CC1
1 | C[C@H]1CC[C@H](n2c3cnccc3c3cnc(Nc4ccc(N5CCC(N)CC5)cn4)nc32)CC1
5 | C[C@H]1CC[C@H](n2c3cnccc3c3cnc(Nc4ccc(N5CCC6(CC5)CCS(=O)(=O)C6)nn4)nc32)CC1

Reference: ChEMBL document CHEMBL3232894, “Discovery of AMG 925, a FLT3 and CDK4 dual kinase inhibitor with preferential affinity for the activated state of FLT3” (J Med Chem, 2014)
